Reference: ChEMBL document CHEMBL3243989, “Antibacterial N-[omega, omega'-bis(alicyclic and aryl)-sec-alkyl]poly(methylene)triamine and -tetramine hydrochloride salts” (J Med Chem, 1979)
The source made the active and inactive calls. The rule behind the calls is not given here.

Assays:
Proteus vulgaris = test: Antibacterial activity against Proteus vulgaris MB838 assessed as growth inhibition at 200 ug/mL; assay type: functional, organism-based
Pasteurella multocida = test: Antibacterial activity against Pasteurella multocida MB7 assessed as growth inhibition at 2 to 8 ug/mL; assay type: functional, organism-based
Klebsiella aerogenes = test: Antibacterial activity against Klebsiella aerogenes MB1503 assessed as growth inhibition; assay type: functional
Summary of the method: (§1)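 MIC (µg/mL) by in vitro growth inhibition in an assay system at pH 7.4. Tetracycline was run routinely to check medium, incubation conditions and inoculum virility.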

Streptococcus pyogenes = test: Antibacterial activity against Streptococcus pyogenes assessed as growth inhibition at 2 to 8 ug/mL; assay type: functional, organism-based
Staphylococcus aureus [1] = test: Antibacterial activity against Staphylococcus aureus MB108 assessed as growth inhibition; assay type: functional; summary of the method: as §1
Staphylococcus aureus [2] = test: Antibacterial activity against Staphylococcus aureus MB2865 assessed as growth inhibition; assay type: functional; summary of the method: as §1
Pseudomonas aeruginosa [3] = test: Antibacterial activity against Pseudomonas aeruginosa MB418 assessed as growth inhibition; assay type: functional; summary of the method: as §1
[4] = system: Corynebacterium pseudodiphtheriticum; test: Antibacterial activity against Corynebacterium pseudodiphtheriticum assessed as growth inhibition at 2 to 8 ug/mL; assay type: functional, organism-based
Bacillus subtilis = test: Antibacterial activity against Bacillus subtilis MB964 assessed as growth inhibition; assay type: functional; summary of the method: as §1
[5] = system: Bordetella bronchiseptica; test: Antibacterial activity against Bordetella bronchiseptica MB905 assessed as growth inhibition; assay type: functional; summary of the method: as §1
Escherichia coli = test: Antibacterial activity against Escherichia coli MB2884 assessed as growth inhibition; assay type: functional; summary of the method: as §1
[6] = system: Bordetella bronchiseptica; test: Antibacterial activity against Bordetella bronchiseptica MB3551 assessed as growth inhibition; assay type: functional; summary of the method: as §1
Salmonella = test: Antibacterial activity against Salmonella schottmuelleri MB2837 assessed as growth inhibition; assay type: functional; summary of the method: as §1
Pseudomonas aeruginosa [7] = test: Antibacterial activity against Pseudomonas aeruginosa MB2245 assessed as growth inhibition; assay type: functional; summary of the method: as §1

Row | Structure (SMILES) | growth inhibition (GI) (Proteus vulgaris) | growth inhibition (GI) (Pasteurella multocida) | MIC (Klebsiella aerogenes) [µg/mL] | growth inhibition (GI) (Streptococcus pyogenes) | MIC (Staphylococcus aureus [1]) [µg/mL] | MIC (Staphylococcus aureus [2]) [µg/mL] | MIC (Pseudomonas aeruginosa [3]) [µg/mL] | growth inhibition (GI) [4] | MIC (Bacillus subtilis) [µg/mL] | MIC [5] [µg/mL] | MIC (Escherichia coli) [µg/mL] | MIC [6] [µg/mL] | MIC (Salmonella) [µg/mL] | MIC (Pseudomonas aeruginosa [7]) [µg/mL]
1 | Cl.NCCCNCCCNC(CCc1ccc2ccccc2c1)CCc1ccc2ccccc2c1 | inactive | Active | 20 | Active | 6 | 8 | 40 | inactive | 8 | 4 | 15 | 4 | 8 | 100
2 | CC1(C)C2CCC(C2)C1CCC(CCC1C2CCC(C2)C1(C)C)NCCCNCCCNCCCN.Cl (centres undefined) | inactive | Active | 30 | Active | 15 | 8 | 8 | inactive | 2 | 2 | 10 | 2 | 6 | 8
3 | CC1(C)C2CCC(C2)C1CCC(CCC1C2CCC(C2)C1(C)C)NCCNCCNCCN.Cl (centres undefined) | inactive | Active | 8 | Active | 4 | 30 | 50 | inactive | 4 | 4 | 8 | 10 | 4 | 30
4 | CC1(C)C2CCC(C2)C1CCC(CCC1C2CCC(C2)C1(C)C)NCCCN(CCCN)CCCN.Cl (centres undefined) | inactive | Active | 30 | Active | 6 | 4 | 50 | inactive | 4 | 4 | 50 | 2 | 4 | 30
5 | Cl.NCCCNCCCNC(CCC1CCCC1)CCC1CCCC1 | inactive | Active | 15 | Active | 20 | 15 | 60 | inactive | 6 | 4 | 30 | 4 | 8 | 30
6 | Cc1ccc(C(C)(C)C)cc1CCCC(CCCc1cc(C(C)(C)C)ccc1C)NCCCNCCCNCCCN.Cl | inactive | Active | 200 | Active | 20 | 8 | 40 | inactive | 6 | 8 | 100 | 8 | 8 | 50
7 | CN(CCCNCCCN)C(CCC1CCCCC1)CCC1CCCCC1.Cl | inactive | Active | 4 | Active | 10 | 30 | 8 | inactive | 4 | 6 | 8 | 4 | 1 | 20
8 | Cl.NCCCNCCCNC(CC1CCCCC1)CC1CCCCC1 | inactive | Active | 8 | Active | 30 | 40 | 60 | inactive | 10 | 4 | 40 | 6 | 4 | 40
9 | CC1(C)C2CCC(C2)C1CCC(CCC1C2CCC(C2)C1(C)C)NCCNCCNCCCN.Cl (centres undefined) | inactive | Active | 10 | Active | 20 | 6 | 60 | inactive | 6 | 6 | 10 | 30 | 6 | 60
10 | CC(C)(C)c1ccc(CCCC(CCCc2ccc(C(C)(C)C)cc2)NCCCNCCCN)cc1.Cl | inactive | Active | 40 | Active | 20 | 10 | 80 | inactive | 8 | 8 | 40 | 8 | 8 | 40
11 | CC(C)c1ccc(CCC(CCc2ccc(C(C)C)cc2)NCCCNCCCN)cc1.Cl | inactive | Active |  | Active | 8 | 8 | 10 | inactive | 4 | 4 | 8 | 4 | 4 | 10
12 | Cl.NCCCNCCCNC(CCCC1CC=CCC1)CCCC1CC=CCC1 (centres undefined) | inactive | Active | 6 | Active | 6 | 10 | 20 | inactive | 4 | 2 | 10 | 4 | 4 | 15
13 | Cl.NCCCNCC(O)CNC(CCC1CCCCC1)CCC1CCCCC1 (centres undefined) |  |  | 6 |  | 8 | 15 | 20 |  | 4 | 4 | 8 | 4 | 4 | 8
14 | Cl.NCCNCCNCCNC(CCCC1CCCCC1)CCCC1CCCCC1 | inactive | Active | 6 | Active | 6 | 15 | 30 | inactive | 4 | 6 | 10 | 4 | 6 | 30
15 | CC(C)c1ccc(CCCC(CCCc2ccc(C(C)C)cc2)NCCCNCCCN)cc1.Cl | inactive | Active | 20 | Active | 20 | 20 | 15 | inactive | 6 | 10 | 40 | 10 | 10 | 40
16 | Cl.NCCNCCNCCNC(CCC1CCCCC1)CCC1CCCCC1 | inactive | Active | 15 | Active | 6 | 30 | 40 | inactive | 6 | 6 | 20 | 4 | 4 | 30
